Reference: ChEMBL document CHEMBL2331259, “Design, synthesis, biological evaluation and molecular modeling studies of 1-aryl-6-(3,4,5-trimethoxyphenyl)-3(Z)-hexen-1,5-diynes as a new class of potent antitumor agents” (Eur J Med Chem, 2013)
Calls of active or inactive are those of the source. The calls are words filed in the database; no cut-off is given here.

Experiments:
[1] = target: T1, Tubulin alpha (Homo sapiens) (UniProt P0DPH7+P68366+Q71U36+P68363+Q9BQE3+Q6PEY2+A6NHL2+Q9NY65); experiment: Binding affinity to Tubulin alpha/beta in human BT-483 cells assessed as microtubule depolymerization at 3.6 uM after 6 hrs by immunofluorescence analysis; type: cell-based
[2] = test system: SK-HEP1; experiment: Cytotoxicity against human SKHEP1 cells assessed as growth inhibition; type: functional, cell-based
[3] = Cytotoxicity against human CE81T cells assessed as growth inhibition; type: functional, cell-based
[4] = test system: SAS; experiment: Cytotoxicity against human SAS cells assessed as growth inhibition; type: functional, cell-based
[5] = test system: HeLa; experiment: Cytotoxicity against human HeLa cells assessed as growth inhibition; type: functional, cell-based
[6] = test system: PC-3; experiment: Cytotoxicity against human PC3 cells assessed as growth inhibition; type: functional, cell-based
[7] = Cytotoxicity against human BT-483 cells assessed as growth inhibition; type: functional, cell-based
[8] = test system: AGS; experiment: Cytotoxicity against human AGS cells assessed as growth inhibition; type: functional, cell-based
[9] = test system: A549; experiment: Cytotoxicity against human A549 cells assessed as growth inhibition; type: functional, cell-based
[10] = test system: BT-483; experiment: Induction of DNA damage in human BT-483 cells assessed as gamma H2AX phosphorylation at Ser139 at 1 uM after 24 hrs by Western blot analysis; type: functional, cell-based
How it was run: (§1)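 BT483 cells treated 24 h with vehicle (1% DMSO) or compound at various concentrations, PBS-washed and lysed. 50 μg protein run on 15% SDS-PAGE, transferred to PVDF, blocked overnight at 4 °C in 5% nonfat milk. Probed 2 h at room temperature with monoclonal anti-Caspase-3, anti-PARP, anti-phospho-γ-H2AX or anti-β-actin, then secondary IgG (1:5000). ECL detection. Irinotecan served as positive control.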

[11] = test system: BT-483; experiment: Antitumor activity against human BT-483 cells xenografted in nude mouse assessed as decrease in tumor growth at 20 mg/kg/day, ip for 2 weeks measured every 3 days by caliper analysis; type: functional, organism-based
How it was run: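 Nude mice (male, 6–8 weeks, 20–25 g, SPF) inoculated s.c. in left flank with 1×10^6 BT483 cells in 50% matrigel. Treatment began at tumor volume ~20 mm³: i.p. daily for 2 weeks versus DMSO vehicle (n = 5 vehicle, n = 6 treated). Caliper measurement every 3 days from first dose; volume = width × length × height. Mean ± SEM.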

[12] = target: T1, Tubulin alpha (Homo sapiens); experiment: Binding affinity to Tubulin alpha/beta in human BT-483 cells assessed as microtubule depolymerization at 1 uM after 6 hrs by immunofluorescence analysis; type: cell-based
How it was run: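 BT483 cells held at 4 °C for 4 h to depolymerize microtubules, then incubated at 37 °C for 6 h in medium with DMSO or 1 μM compound. Cells fixed, immunostained with anti-tubulin antibody to view microtubule distribution; nuclei counterstained with DAPI.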

[13] = test system: BT-483; experiment: Induction of DNA damage in human BT-483 cells assessed as gamma H2AX phosphorylation at Ser139 at 1 to 10 uM after 24 hrs by Western blot analysis; type: functional, cell-based; how it was run: as §1
[14] = test system: BT-483; experiment: Induction of apoptosis in human BT-483 cells assessed as PARP cleavage at 1 uM after 24 hrs by Western blot analysis; type: functional, cell-based; how it was run: as §1
[15] = test system: BT-483; experiment: Induction of apoptosis in human BT-483 cells assessed as increase in caspase 3 activity at 1 uM after 24 hrs by Western blot analysis; type: functional, cell-based; how it was run: as §1
[16] = Cell cycle arrest in human BT-483 cells assessed as accumulation of cells at subG1 phase at 0.2 uM after 24 hrs by flow cytometric analysis; type: functional, cell-based
How it was run: (§2)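 BT-483 cells exposed to DMSO or 0.2 μM compound for 12 and 24 h, harvested, PBS-rinsed, fixed in 80% ethanol and stored at -20 °C. DNA-fluorescence flow cytometry used for cell cycle distribution, including G2/M and sub-G1 fractions.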

[17] = Cell cycle arrest in human BT-483 cells assessed as accumulation of cells at G2/M phase at 0.2 uM after 12 hrs by flow cytometric analysis; type: functional, cell-based; how it was run: as §2

Activity [1] | Activity [12] | Compound | IC50 [2] | IC50 [3] | IC50 [4] | IC50 [5] | IC50 [6] | IC50 [7] | IC50 [8] | IC50 [9] | Activity [10] | Activity [11] | Activity [13] | Activity [14] | Activity [15] | Activity [16] | Activity [17]
Active |  | Nc1ccccc1C#C/C=C\C#Cc1ccccc1C(F)(F)F | 6.68 µM | 2.91 µM | 5.83 µM | 5.49 µM | 8.26 µM | 8.56 µM | 8.24 µM | 6.57 µM |  |  |  |  |  |  | 
 |  | COc1ccccc1C#C/C=C\C#Cc1cc(OC)c(OC)c(OC)c1 | 0.34 µM | 6.95 µM | 9.88 µM | 0.57 µM | 0.62 µM | 1.23 µM | 0.78 µM | 0.52 µM |  |  |  |  |  |  | 
 |  | COc1cc(C#C/C=C\C#Cc2cc(C(F)(F)F)ccc2N)cc(OC)c1OC | 28.3 µM | 21 µM | 15.8 µM | 24.8 µM |  | 21.2 µM |  | 12.4 µM |  |  |  |  |  |  | 
 |  | COc1cc2c(c(OC)c1OC)-c1ccc(OC)c(=O)cc1[C@@H](NC(C)=O)CC2 [COLCHICINE] | 0.78 µM | 1.78 µM | 3.5 µM | 0.66 µM | 0.06 µM | 1.45 µM | 0.05 µM | 0.07 µM |  |  |  |  |  |  | 
 |  | COc1ccc(C#C/C=C\C#Cc2cc(OC)c(OC)c(OC)c2)c(N)c1 | 5.23 µM | 30 µM | 12.3 µM | 5 µM | 11.7 µM | 9.56 µM | 5.75 µM | 6.42 µM |  |  |  |  |  |  | 
 |  | COc1ccc(C#C/C=C\C#Cc2cc(OC)c(OC)c(OC)c2)c([N+](=O)[O-])c1 | 4.28 µM | 6.32 µM | 0.65 µM | 2.26 µM | 3.79 µM | 4.53 µM | 2.78 µM | 5.95 µM |  |  |  |  |  |  | 
 |  | COc1cc(C#C/C=C\C#Cc2ccccc2N)cc(OC)c1OC | 0.2 µM | 8.98 µM | 4.53 µM | 0.64 µM | 0.73 µM | 1.98 µM | 0.98 µM | 0.57 µM |  |  |  |  |  |  | 
 |  | CCc1c2c(nc3ccc(OC(=O)N4CCC(N5CCCCC5)CC4)cc13)-c1cc3c(c(=O)n1C2)COC(=O)[C@]3(O)CC |  |  |  |  |  |  |  |  | Active |  |  |  |  |  | 
 |  | COc1cc(C#C/C=C\C#Cc2ccccc2[N+](=O)[O-])cc(OC)c1OC | 1.34 µM | 6.91 µM | 1.37 µM | 1.89 µM | 4.56 µM | 4.24 µM | 4.66 µM | 5.71 µM |  |  |  |  |  |  | 
 |  | COc1ccc(C#C/C=C\C#Cc2cc(OC)c(OC)c(OC)c2)c(OC)c1 | 14.4 µM | 17.4 µM |  | 12.8 µM | 22.9 µM |  |  |  |  |  |  |  |  |  | 
 |  | COc1cc(C#C/C=C\C#Cc2ccccc2SC)cc(OC)c1OC | 13.3 µM | 13.9 µM | 12.8 µM | 15.9 µM | 17.4 µM | 15.2 µM | 9.53 µM | 11.7 µM |  |  |  |  |  |  | 
 | Active | COc1cc(C#C/C=C\C#Cc2ccccn2)cc(OC)c1OC | 0.43 µM | 6.87 µM | 1.16 µM | 0.39 µM | 0.51 µM | 0.86 µM | 0.13 µM | 3.99 µM |  | Active | Active | Active | Active | Active | Active
 |  | COc1cc(C#C/C=C\C#Cc2ccccc2C#N)cc(OC)c1OC | 1.2 µM | 6.39 µM | 10.6 µM | 1.07 µM | 8.68 µM | 10.5 µM | 4.56 µM | 0.79 µM |  |  |  |  |  |  | 
